Screening results (PubChem BioAssay)
Rows were chosen to be rich in hits. Some 0.99% of all compounds tested hit in one or more screens of this group.
ABCG2 block – ABCG2 efflux pump inhibitors, primary screen, multiplex with ABCB1, IgMXP3 cells, flow cytometry; JC-1 efflux; inhibition, % at 6.6 µM; 190,000 tested, 0.1% active;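 active means inhibition above 80%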;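 further: 0% = DMSO and 100% = nicardipine control wells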
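material = IgMXP3 (ABCG2) plus far-red-tagged CCRF-Adr (ABCB1) cells | amount = 3 million cells/mL, equal mix of both lines | also added = JC-1 transporter substrate | dosing = one concentration, 6.6 µM final | schedule = 10 min at 25 °C | measured by = flow cytometric JC-1 green MFI at 530 nm | read-out basis = percent efflux inhibition, scaled nicardipine 100% to DMSO 0%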
Insulin prom up – insulin promoter activators in MIN6 cells, imaging, high-content screening, mouse beta cells | MIN6 insulin promoter-GFP reporter; stronger effect = higher value | z-score at 5 µM | 190,000 tested, 0.3% active;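 active means z-score above 3 at 5 µM with at least 500 cells counted in the well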
GRK2 aptamer HTS – compounds blocking aptamer binding on GRK2 – biochemical, human GRK2, bead flow cytometry, HTS, primary screen | FAM-aptamer displacement from GRK2 | inhibition of aptamer binding, % at 10 µM | AID 488847, 2010 | 330,000 tested, 0.59% active;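 active means inhibition of aptamer binding above 40%, roughly 3 SD of noise, on plates passing a quality check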;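 further: median bead fluorescence of bound FAM aptamer so fluorescent compounds give negative values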
Target sequence (P25098 whole entry, looked up): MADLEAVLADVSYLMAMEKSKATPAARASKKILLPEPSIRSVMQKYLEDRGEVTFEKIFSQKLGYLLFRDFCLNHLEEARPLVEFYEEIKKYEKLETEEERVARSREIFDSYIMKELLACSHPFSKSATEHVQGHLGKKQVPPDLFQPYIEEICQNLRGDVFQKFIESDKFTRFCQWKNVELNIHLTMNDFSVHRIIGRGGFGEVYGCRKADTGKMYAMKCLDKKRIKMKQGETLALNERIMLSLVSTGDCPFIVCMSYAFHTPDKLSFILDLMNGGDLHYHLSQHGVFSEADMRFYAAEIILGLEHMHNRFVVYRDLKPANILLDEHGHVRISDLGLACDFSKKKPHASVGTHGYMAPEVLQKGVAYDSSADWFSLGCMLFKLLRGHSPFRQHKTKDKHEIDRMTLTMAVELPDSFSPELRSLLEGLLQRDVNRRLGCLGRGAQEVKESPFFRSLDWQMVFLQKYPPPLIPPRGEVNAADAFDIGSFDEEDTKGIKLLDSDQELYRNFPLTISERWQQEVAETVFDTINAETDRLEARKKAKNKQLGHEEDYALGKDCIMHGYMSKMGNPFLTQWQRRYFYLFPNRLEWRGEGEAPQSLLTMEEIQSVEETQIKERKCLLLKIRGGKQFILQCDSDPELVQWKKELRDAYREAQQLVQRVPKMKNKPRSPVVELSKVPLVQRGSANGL
ABCB1 inh – ABCB1 efflux pump inhibitors, primary screen, cell-based, multiplex, flow cytometry, ABCG2 counter-screen; CCRF-Adr cells, JC-1 efflux; inhibition, % at 6.6 µM; 190,000 tested, 0.067% active; AID 1326, 2008; in the data active means inhibition above about 40%;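 further: 0% = vehicle and 100% = reference inhibitor; higher value means more JC-1 retained so stronger ABCB1 efflux block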
DDE Tn7 FP inh – inhibitors of Tn7 peptide binding to fibrin DD(E), primary screen, biochemical, fluorescence polarization, human fibrin, Tn7 probe; FP displacement of FITC-Tn7 peptide from fibrin DD(E); 0% = median of compound wells per plate; Fibrinogen beta chain (Homo sapiens), P02675; 370,000 tested, 0.13% active; AID 720508, 2013; inhibition, % at 8.3 µM;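 active means inhibition above the mean of compounds falling within the control limits plus 3 SD of them, cut at about 14% in these data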;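 further: 0% = plate median of compound wells and 100% = 10 µM Aha-Tn7 peptide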
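Assay system: Human clot-derived fibrin DD(E) complex | Buffer or medium: Tris/NaCl/CaCl2 buffer, pH 7.8 | Repeats: One replicate per compound | Benchmarks: Aha-Tn7 high control | Measure: % inhibition scaled between sample-field median and high-control FP | Schedule: 10 min plus 3 h, room temperature | Signal: Fluorescence polarization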
DDE Tn6 FP inh – inhibitors of Tn6 peptide binding to fibrin DD(E), primary screen, biochemical, fluorescence polarization, human fibrin, Tn6 probe; Fibrinogen beta chain (Homo sapiens), P02675; Fibrin DD(E) TRITC-Tn6 fluorescence polarization displacement; inhibition, % at 8.3 µM; 370,000 tested, 0.21% active; AID 720509, 2013;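 active means inhibition above a per-campaign cutoff: mean of compounds within control limits plus 3 SD, cut at about 15% in these data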;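 further: 0% = median of all compound wells on the plate and 100% = blocking peptide control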
An asterisk follows results filed as active.

`O=C(c1cncnc1)N1CCC(n2nnc3ncccc32)CC1` gave DDE Tn7 FP inh 1.3 and DDE Tn6 FP inh 0.1.
For CCOc1ccc(OCC)c(NC(=O)CN2CCN(c3cccc(C)c3C)CC2)c1 the results were ABCG2 block 95.0*, GRK2 aptamer HTS 0.0, ABCB1 inh 5.0, DDE Tn7 FP inh 6.5 and DDE Tn6 FP inh 3.6.
CCOC(=O)CNC(=O)c1cn(CC)c(=O)c2cc(OC)c(OC)cc12 was read as ABCG2 block 0.9, Insulin prom up 1.1, GRK2 aptamer HTS 1.0, ABCB1 inh 0.1, DDE Tn7 FP inh 3.5 and DDE Tn6 FP inh -8.5.
Cc1cccc(NC(=O)C2CC(O)CN2C(=O)OCc2ccccc2)c1 (centres undefined) was read as ABCG2 block 4.0, Insulin prom up 0.54, GRK2 aptamer HTS 0.0, ABCB1 inh 0.6, DDE Tn7 FP inh -3.5 and DDE Tn6 FP inh 6.4.
For COc1ccc([C@H]2OC(=O)C[C@@H]2C(=O)N2CCN(c3ccccc3Cl)CC2)cc1OC the results were DDE Tn7 FP inh -0.6 and DDE Tn6 FP inh 8.5.
O=C(OCc1ccccc1)N1CCC2CC1c1ccc(N3CCN(Cc4ccccc4)CC3)cc12 (centres undefined) was read as DDE Tn7 FP inh 2.5 and DDE Tn6 FP inh -0.6.
O=C(/C=C/Nc1ccc([N+](=O)[O-])cc1)c1ccc(Br)cc1 was read as ABCG2 block 3.4, Insulin prom up -0.23, GRK2 aptamer HTS 46.0*, ABCB1 inh 0.2, DDE Tn7 FP inh -4.5 and DDE Tn6 FP inh -6.4.
For C=C(C)C(=O)Nc1cccc(C2=NOC3(C2)C[C@H](C(N)=O)N(C(=O)CC)C3)c1 (some centres undefined) the results were Insulin prom up 0.39 and GRK2 aptamer HTS 72.0*.
Screening Cc1ccc(C2CCC3(CCC(=O)N3CCOC(=O)Nc3ccc(F)cc3)CC2)cc1 (centres undefined) returned DDE Tn7 FP inh 6.5 and DDE Tn6 FP inh -6.3.
OC(c1ccc(Cl)c(Cl)c1)c1ncc(-c2ccccc2C(F)(F)F)[nH]1 (centres undefined) was read as DDE Tn7 FP inh 2.1 and DDE Tn6 FP inh -2.0.
For Cc1cc(C2C(C#N)=C(N)Oc3n[nH]c(C)c32)c(C)s1 (centres undefined) the results were ABCG2 block 0.7, Insulin prom up 3.37*, GRK2 aptamer HTS 0.0, ABCB1 inh 0.0, DDE Tn7 FP inh -8.7 and DDE Tn6 FP inh -0.3.
`O=C1C2C3C=CC(C3)C2C(=O)N1CCc1ccccc1` (centres undefined) gave ABCG2 block 1.4, Insulin prom up 3.33*, GRK2 aptamer HTS 0.0, ABCB1 inh 0.6, DDE Tn7 FP inh 10.4 and DDE Tn6 FP inh -0.5.
O=C(O)c1ccc(N/N=C/C=C/c2ccc([N+](=O)[O-])o2)cc1 was read as GRK2 aptamer HTS 91.0*, DDE Tn7 FP inh -4.0 and DDE Tn6 FP inh -0.2.
CN1c2ccccc2C(C)(C)C12CCCC(=O)N2 (centres undefined) was read as ABCG2 block 7.4, Insulin prom up 2.34, GRK2 aptamer HTS 2.0, ABCB1 inh 0.8, DDE Tn7 FP inh -1.6 and DDE Tn6 FP inh -2.1.
For O=C(Nc1ccc2oc(-c3ccc(F)cc3)nc2c1)c1ccccc1F the results were ABCG2 block 0.6, Insulin prom up 0.01, GRK2 aptamer HTS 2.0, ABCB1 inh 0.1, DDE Tn7 FP inh -1.5 and DDE Tn6 FP inh 5.0.
O=C(CSc1nnc(-c2ccccn2)n1Cc1ccco1)Nc1ccc(Oc2ccccc2)cc1 was read as DDE Tn7 FP inh -10.4 and DDE Tn6 FP inh -3.7.
`O=C(/C=C/c1ccco1)N1CCN(S(=O)(=O)c2ccccc2)CC1` gave GRK2 aptamer HTS 78.0*, DDE Tn7 FP inh -2.6 and DDE Tn6 FP inh -7.2.
For COC(=O)C1=C(C)N(Cc2ccccc2C(F)(F)F)C(=NCc2ccc3c(c2)OCO3)NC1c1ccc(Cl)cc1 (centres undefined) the results were DDE Tn7 FP inh 1.6 and DDE Tn6 FP inh -2.6.
C=C(C)C(=O)Nc1cccc(C2=NOC3(C2)C[C@H](C(N)=O)N(C(=O)c2ccccc2C(=O)c2ccccc2)C3)c1 (some centres undefined) was read as Insulin prom up 1.33, GRK2 aptamer HTS 91.0*, DDE Tn7 FP inh -8.5 and DDE Tn6 FP inh -1.7.
Screening CCCCCCCCN1C(=O)[C@@H](CC(=O)N2CCC(c3ccccc3)CC2)C[C@@]2(C(=O)OC)C1=C[C@H](C(C)C)O[C@@H]2C1CC1 returned DDE Tn7 FP inh -5.5 and DDE Tn6 FP inh -0.7.
O=C(O)CCN(Cc1ccccc1)S(=O)(=O)c1ccccc1Cl was read as ABCG2 block 1.7, Insulin prom up 0.03, ABCB1 inh 0.1, DDE Tn7 FP inh -5.4 and DDE Tn6 FP inh -6.4.
For COC(=O)[C@]12C[C@H](CC(=O)N3CCOCC3)C(=O)N(Cc3ccc(Cl)cc3Cl)C1=C[C@H](C1CCCC1)O[C@@H]2C the results were DDE Tn7 FP inh -6.1 and DDE Tn6 FP inh -3.7.
C[C@@H]1CCN(C2CC2)S(=O)(=O)c2c(cccc2N2CCC[C@H]2CO)O1 was read as DDE Tn7 FP inh -1.8 and DDE Tn6 FP inh 8.8.
Screening CCSC1=NSC2=NC(=O)/C(=C\c3coc4ccccc4c3=O)C(=N)N12 returned ABCG2 block active, Insulin prom up 0.44, GRK2 aptamer HTS 0.0, ABCB1 inh 29.4, DDE Tn7 FP inh -4.8 and DDE Tn6 FP inh -1.2.
For C/C(=N\OCc1ccc(C#N)cc1)c1cc2ccccc2o1 the results were Insulin prom up -0.02, GRK2 aptamer HTS 1.0, DDE Tn7 FP inh 0.9 and DDE Tn6 FP inh 12.3.
Screening Cc1cc(C(=O)OCC(=O)NC2CCS(=O)(=O)C2)c2ccccc2n1 (centres undefined) returned ABCG2 block 11.0, Insulin prom up 1.51, GRK2 aptamer HTS 3.0, ABCB1 inh 0.3, DDE Tn7 FP inh -1.0 and DDE Tn6 FP inh 7.8.
`Cc1cc(N/N=C/c2ccc(O)cc2)nc(NS(=O)(=O)c2ccccc2)n1` gave ABCG2 block -8.0, GRK2 aptamer HTS 74.0*, ABCB1 inh -1.1, DDE Tn7 FP inh -6.2 and DDE Tn6 FP inh 1.9.
`COc1ccc(C(=O)N(CN2CCCC2=O)c2ccc(C)cc2)cc1` gave ABCG2 block 1.8, Insulin prom up 3.42*, GRK2 aptamer HTS 0.0, ABCB1 inh 0.7, DDE Tn7 FP inh 3.0 and DDE Tn6 FP inh -9.8.
Screening COc1ccc(NC(=O)C(CCCCNC(=O)OC(C)(C)C)NC2(C(=O)NCCc3c[nH]c4ccccc34)CCCCC2)cc1 (centres undefined) returned DDE Tn7 FP inh -7.8 and DDE Tn6 FP inh -3.3.
`CCOC(=O)C1CCN(C(=O)C(C)(C)NC(=O)Nc2ccc(C(F)(F)F)cc2Cl)CC1` gave DDE Tn7 FP inh -3.0 and DDE Tn6 FP inh -5.6.
